# APP 5'UTR act: activates APP 5'UTR luciferase reporter | SH-SY5Y APP 5'UTR luciferase reporter, luminescence; zero percent = DMSO vehicle wells | activation, % at 2 µM | 190,000 compounds, 1% hits;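 active = activation above a set limit, based on mean plus 3 SD of controls, cut at about 140% in these data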
# STAT1 blocker: reduces IFN-gamma driven STAT1 reporter signal. NIH 3T3 STAT1-luciferase reporter, luminescence. inhibition, % at 5.5 µM. 200,000 compounds, 0.35% hits;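 active = inhibition above a set limit, the mean inhibition across all tested compounds plus 3 SD, cut at about 34% in these data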;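 also: 0% = IFN-gamma with DMSO and 100% = IFN-gamma with 300 µM nifuroxazide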
# STAT3 act: STAT3 signaling activation. activation (% of control), % at 5.6 µM. U3A cells, IL-6 STAT3-luciferase reporter, luminescence; 100% = signal with IL-6 EC80 alone. 190,000 compounds, 0.91% hits;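 active = activation above the screen-wide mean of compound activation plus 3 SD, cut at about 130% in these data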;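 also: 0% = background luminescence of wells with medium and substrate only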
#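 Material: STAT3-luciferase reporter U3A cells; Probe or stimulus: IL-6 (33 ng/mL); Incubation: compound pre-incubation 1 h before IL-6, then 6 h stimulation at 37 °C; Technique: luminescence from STAT3-driven luciferase reporter; Evaluation: % activation versus median of IL-6-stimulated wells; Controls: IL-6-only high control.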
# STAT3 blocker: STAT3 signaling inhibition; U3A cells, IL-6 STAT3-luciferase reporter, luminescence; host cell line lacks STAT1; inhibition, % at 5.5 µM; 190,000 compounds, 0.89% hits; AID 862;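 active = inhibition above the mean inhibition across all screened compounds plus 3 SD, cut at about 44% in these data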;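 also: 0% = DMSO only wells and 100% = 100 µM nifuroxazide control wells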
# STAT1 act: STAT1 signaling activation; NIH 3T3 STAT1-luciferase reporter, IFN-gamma, luminescence; 100% = IFN-gamma alone, no compound; activation (% of control), % at 5.5 µM; 200,000 compounds, 2.6% hits;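 active = activation above the screen-wide mean activation plus 3 SD, cut at about 130% in these data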;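 also: raw ratio to IFN-gamma control signal so 100% means no change and 0% no light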
# NF-kB expr up: NF-kB expression increase, human neuronal cells. NF-kB reporter expression; stronger effect = higher value. AID 1239. fold change at 12.5 µM. 190,000 compounds, 1.6% hits; in the data active = fold change above about 3.3
# Active calls of the source: *; · = not tested or not shown. The list is not random: actives were taken first. Their share in the collection is about 5.1%.
SMILES,APP 5'UTR act,STAT1 blocker,STAT3 act,STAT3 blocker,STAT1 act,NF-kB expr up
CN(C)S(=O)(=O)c1ccc(C(=O)NCCSc2ccc(Br)cc2)cc1,-6.7,3.8,97.0,4.8,96.0,0.95
C(=N\Nc1ncnc2nc[nH]c12)/c1cccs1,41.7,-36.8,85.4,22.0,134.4*,1.65
O=C(/C=C/c1ccc(Cl)cc1Cl)N1CCc2ccccc21,103.2,-45.2,96.9,8.6,141.0*,2.91
O=[N+]([O-])c1ccc(N=Cc2sc3ccccc3c2O)cc1,24.4,-1.9,111.8,-11.2,101.7,1.15
O=C1c2ccccc2S(=O)(=O)N1CC1CC(c2ccccc2)=NO1 (stereo unspecified),34.6,-34.7,119.4,-21.1,131.5*,2.61
CC(NC(=O)CN(C)Cc1cccs1)c1ccccc1 (stereo unspecified),2.5,3.5,106.2,-1.1,94.8,1.23
COc1cc(OC)nc(NC2OC(=O)c3ccccc32)n1 (stereo unspecified),8.1,1.2,99.7,4.5,98.9,1.23
CC1(C)C(=O)Nc2ccccc2N1C(=O)CSc1nnc2ccccn12,-2.3,-0.8,98.1,2.2,100.8,1.05
COc1ccc(-c2cc(C(=O)NC(Cc3cc4ccccc4[nH]3)C(=O)O)c(C)o2)cc1OC (stereo unspecified),-7.7,-11.1,121.6,-20.1,108.5,1.35
CCCSc1nnc(Nc2ccccc2C)s1,49.6,-32.2,92.8,12.4,129.4*,2.15
CC(C)(C)NC(=S)NCCc1ccccc1,77.8,-33.1,103.6,-8.9,130.1*,1.98
CCC(=O)Nc1cccc(-c2cnc3ccccc3n2)c1,52.0,-31.8,90.5,14.7,129.2*,1.47
Cc1ccc2nc3c(c(C(=O)OCC(=O)NC4CCS(=O)(=O)C4)c2c1)CCCC3 (stereo unspecified),9.9,-5.0,98.5,3.8,104.5,0.83
COc1cc(/C=N/Nc2ccccn2)ccc1OCC(C)C,91.1,-55.0,108.8,-0.8,148.1*,1.49
COc1ccc(NC2=Nc3ccccc3CC2)cc1,102.3,-32.6,122.4,-19.2,132.1*,3.72*
Clc1ncccc1-c1nc2ccccc2s1,29.9,-26.3,100.2,1.7,124.4,1.81
CN(C)CCN(C(=O)c1ccccc1Cl)c1nc2c(Cl)cccc2s1,-0.3,4.4,96.4,2.8,96.0,1.15
O=C(Cn1nc(C(F)(F)F)c2c1CCC2)NCc1ccc(Cl)cc1,8.5,-2.1,102.8,-1.9,106.7,0.83
Cc1ccc(C(=O)Nc2ccc3c(c2)nc2n3CCSC2)cc1,168.8*,-52.6,85.8,20.5,148.3*,5.44*
COc1cccc(-c2cc(C(=O)NC3CCCC3)no2)c1,17.6,-50.1,88.6,14.7,143.6*,4.91*
CN1CCN(C(=O)CSc2nc(-c3cccs3)ccc2C#N)CC1,26.8,3.6,118.2,-16.4,96.7,0.97
CCOC(=O)Cc1ccc(NC(=O)c2ccc(C(C)(C)C)cc2)cc1,-70.7,38.4*,19.6,96.5*,66.8,0.36
CCc1ccc(NC(=O)c2cc(-c3cccs3)on2)cc1,38.7,-41.8,97.0,11.6,136.1*,2.29
CC(=O)NC1C(=O)N=C(SCc2ccccc2)NC1=O (stereo unspecified),-5.0,-2.0,102.7,-2.0,104.7,1.01
O=C(c1ccco1)n1nc(-c2ccc(Cl)cc2)nc1NCc1ccco1,-6.6,4.2,83.5,18.6,96.1,1.29
SMILES,APP 5'UTR act,STAT1 blocker,STAT3 act,STAT3 blocker,STAT1 act,NF-kB expr up
c1ccn(-c2ccc(-c3ccn[nH]3)cc2)c1,86.8,-47.3,92.0,11.3,142.7*,2.72
O=[N+]([O-])c1ccccc1/C=N/NC1=NCCCCC1,37.2,-36.1,113.9,-16.7,132.8*,2.06
O=[N+]([O-])c1ccc(Oc2ccc(C(F)(F)F)cn2)cc1,-7.8,-47.7,95.1,10.1,141.7*,1.42
O=C(NC1=NCCS1)c1sc2cc(Cl)cc(Cl)c2c1Cl,-8.7,2.4,103.5,-1.7,97.9,1.16
O=C(Nc1ccccc1)N1CC=C(c2ccccc2)CC1,55.7,-48.3,86.9,19.2,144.7*,2.24
CCOc1ccc2c(c1)OC(c1ccc(C)cc1)(C(F)(F)F)NC2=O (stereo unspecified),-94.7,-5.2,116.7,-22.9,104.6,4.25*
COc1ccc2oc(=O)c(-c3cn4ccc(C)cc4n3)cc2c1,41.2,-24.0,88.8,16.2,120.1,1.3
CCOc1cccc(C(=O)Nc2nc(-c3ccc(S(=O)(=O)N4CCOCC4)cc3)cs2)c1,-3.9,34.9*,73.4,33.7,68.6,0.53
CCN1CCCC(NC(=O)c2cc([N+](=O)[O-])ccc2OC)C1 (stereo unspecified),4.2,-3.2,103.5,-3.8,102.9,0.94
Clc1ccc(-n2ncc3c(NCc4cccs4)ncnc32)cc1,126.0,-36.7,94.8,13.3,133.5*,2.77
O=C(CSc1cccc[n+]1[O-])Nc1cccc(S(=O)(=O)NC2=NCCCCC2)c1,-5.5,0.9,95.3,7.6,96.9,0.9
COc1cc(/C=N/NC(=O)c2ccccn2)cc2c1OCO2,37.3,-31.7,106.3,-6.2,129.0*,0.93
Cc1ccc(-c2nc(CN(Cc3cnn(C)c3)C(C)C)c(C)o2)o1,2.5,-4.6,102.0,2.0,102.7,1.15
OCCN1CCN(CCCc2c3c(cc4c2CCC4)CCC3)CC1,-5.1,1.6,99.7,-2.1,100.7,1.1
O=C(N/N=C/c1ccccn1)c1ccc(N/N=C/c2ccccn2)cc1,47.7,-2.6,87.5,19.2,104.1,0.89
Cc1c(C(=O)N2CCc3ccccc3C2)sc2nc(-c3ccccc3)cn12,7.4,-0.6,100.9,2.1,100.6,1.28
COc1ccc(NC(=O)c2ccccc2F)cc1Cl,120.4,-20.6,93.8,14.4,118.9,4.32*
CC(=O)c1cnc2c(-c3ccc(Cl)cc3)c(C)nn2c1C,6.7,-3.4,88.5,15.8,102.1,1.33
Cc1nc(-c2coc3cc(OCC(=O)O)ccc3c2=O)cs1,-0.5,23.0,73.5,38.2,79.0,0.84
Nc1ccc2oc3ccc(N)cc3c(=O)c2c1,·,-51.8,87.1,15.6,143.0*,2.06
O=C(COC(=O)c1ccc(CNS(=O)(=O)c2ccc(F)c(Cl)c2)cc1)NCC1CCCCC1,-6.1,-1.8,101.3,-0.7,101.6,1.03
COc1ccccc1N1CCN(CC(=O)c2c(C)[nH]c3cc(C)ccc23)CC1,2.3,11.5,96.9,7.6,89.5,0.95
Cc1cccc(NC(=O)Cn2nnc3ccccc32)c1,44.6,-35.9,112.4,-7.4,130.5*,2.64
CCn1c(C)nc2cc(C(=O)N/N=C(\C)c3ccccc3O)ccc21,56.5,-42.8,92.9,16.0,136.9*,1.39
CCc1ccc(CNC(=O)CCc2nnc(Cc3cccc(C(F)(F)F)c3)o2)nc1,-3.9,2.8,94.3,10.8,96.0,0.91
O=C1NN=COc2ccccc21,5.4,2.7,133.3*,-28.4,96.6,1.03
O=C1c2cccc3cccc(c23)C(=O)N1CC1CCN(S(=O)(=O)c2ccc(F)cc2)CC1,7.8,3.3,102.9,-6.1,97.0,0.97
O=C1c2ccccc2NC(c2ccc3c(c2)OCCO3)N1c1ccc2c(c1)OCCO2 (stereo unspecified),84.9,-19.4,85.0,23.5,118.8,4.39*
CCN(CC)c1ccc(-c2nn3c(-c4ccccc4OC)nnc3s2)cc1,-93.9,-19.1,136.3*,-38.3,117.5,1.72

# Screens from PubChem.
